ChEMBL document CHEMBL4513216, “Probing the Open Global Health Chemical Diversity Library for Multistage-Active Starting Points for Next-Generation Antimalarials” (ACS Infect Dis, 2020)

Assay: Toxicity liver stage against HepG2, at 10uM
Assay type: cell-based
Parameters: test concentration 10 uM, cell line HepG2-A16-CD81EGFP
Details: human, HepG2-A16-CD81EGFP cells; read-out: INHIBITION
How it was run: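 Uninfected HepG2-A16-CD81EGFP cells, 3 × 10^3 per well, 1536-well, plated on prespotted compound at 10 μM final, parasite-free screening media added to match infected plates; puromycin 10 μM positive, DMSO 0.5% negative; run in parallel with 48 h PbLuc assay at 37 °C, 5% CO2; viability by CellTiter-Glo luminescence, normalized to controls.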

| SMILES | cytotoxicity at 10 µM |
| --- | --- |
| N#Cc1cccc(N2CCOCC3(CCCN(C(=O)NC4CC4)C3)C2)c1 (stereo not given) | 14.1% |
| O=C(c1cc2c(s1)CCN2C(=O)C1CC1)N1CCCC1 | 2.62% |
| Cc1nnc([C@@H]2CC[C@@H]3[C@@H](CCN3C3CCC3)O2)o1 | 8.19% |
| COc1ccccc1-c1ccnc2nc(N3CCCCC3)[nH]c(=O)c12 | 7.36% |
| Cn1nc(C(=O)NCc2cccs2)c2c1CCS(=O)(=O)C2 | -0.328% |
| CN1CCc2nc(C3CCCN(S(=O)(=O)N4CCCC4)C3)ncc2C1 (stereo not given) | 2.4% |
| Cc1cncc(C2CCN(Cc3ccncc3)CC2)n1 | -3.08% |
| CC(=O)N1CCN(c2cc(C)ncn2)CC(CO)C1 (stereo not given) | 2.94% |
| CC(=O)Nc1nc(C2CCN(C(C)C)CC2)cs1 | -3.3% |
| Cc1ccc(C(=O)N2CCC[C@@H]2Cn2nnc3c(O)nc(C)nc32)cc1 | -10.3% |
| Cc1cc(-c2cc(F)ccc2C(=O)O)nc(C2CCCN(C)C2)n1 (stereo not given) | -11.4% |
| Cc1cccc(CN2CCC(c3nnc(-c4scnc4C)o3)CC2)c1 | -3.8% |
| CC(C)NC(=O)N1CCn2c(nnc2C2CCCN2)C1 (stereo not given) | -1.32% |
| CS(=O)(=O)N1CC2(CCCN2Cc2ccc(Cl)cc2)Cc2ccccc21 (stereo not given) | 17% |
| COCC(=O)N1CCN(C(C)C(=O)NC(C)C)CC1 (stereo not given) | 1.06% |
| CN(C)CC1CN(Cc2cc(Cl)cc3cccnc23)CCO1 (stereo not given) | 5.26% |
| Cc1cc(C)c(CNC(=O)NCc2nnc3n2CCC3)c(=O)[nH]1 | 22.1% |
| Cn1cc(C(O)CNC(=O)Nc2cc(F)ccc2-n2cccn2)cn1 (stereo not given) | 1.01% |
| CSC(CNS(=O)(=O)c1cnn(C)c1)c1cccc(Cl)c1 (stereo not given) | 4.63% |
| CNc1nc2c(s1)C(=O)CN(C(=O)NCCc1ccccc1)C2 | -7.38% |
| CC(C)[C@H](NS(C)(=O)=O)C(=O)NCc1cc(-c2ccco2)n[nH]1 | -9.13% |
| CSc1ccc(C(=O)N2CCOCC2c2c(C)nn(C)c2C)o1 (stereo not given) | -2.12% |
| N#Cc1ccsc1NC(=O)CN1CCn2c(nnc2C2CC2)C1 | -14.5% |

| SMILES | cytotoxicity at 10 µM |
| --- | --- |
| CC(C(=O)NCc1ccnc(N2CCN(C)CC2)c1)S(C)(=O)=O (stereo not given) | -13.9% |
| O=C(NCC(=O)N1CCCC(c2ccccc2)CC1)c1ccoc1 (stereo not given) | -4.31% |
| CCC(O)CN1CCN(C(=O)c2sccc2C(C)C)CC1 (stereo not given) | 6.89% |
| NC(=O)c1csc(C(=O)N2CCCC(n3cccn3)C2)c1 (stereo not given) | -2.77% |
| NC(=O)c1ccc(C(=O)N2CCCC(n3ccnc3)C2)s1 (stereo not given) | -20.5% |
| Cc1noc(C)c1C(=O)NCC(c1ccc(F)cc1)N(C)C (stereo not given) | -0.0707% |
| COCCN1CCC(N(Cc2noc(C3CC3)n2)C(C)=O)C1 (stereo not given) | -12.4% |
| Cc1cccc(-c2ccc(C(=O)NCCN(C)C3CC3)c(=O)[nH]2)c1 | -6.81% |
| CCC1CN(CCNC(C)=O)CCN1CCOC (stereo not given) | -3.09% |
| CCOc1cccc2c1OCC(C(=O)NS(=O)(=O)c1ccc(Cl)cc1)=C2 | -11.1% |
| O=C(NCCOc1ccc2c(c1)OCO2)N1CCC1 | -6.24% |
| CCc1cnc(CN2CCC(N(C)Cc3noc(C4CC4)n3)C2)o1 (stereo not given) | -10.2% |
| COCCN1CCC2(CC1)CN(CCn1cccn1)C(=O)CO2 | 7.22% |
| COCCN1CCC12CCN(C(=O)Cc1cccs1)C2 (stereo not given) | 7.89% |
| c1cnc(N2CCO[C@H]3CN(Cc4csnn4)C[C@H]32)cn1 | 4.23% |
| CC(C)N(C)C[C@H]1OC[C@@H]2CCN(Cc3cccc(C#N)c3)C[C@@H]21 | 9.28% |
| Cc1c(F)cccc1S(=O)(=O)NC(C)(C)CN | 0.926% |
| CN1CCC2(CCN(CC3CC3)CC2)C1=O | 10.9% |
| c1csc(CN2CCC3(CC2)CCN(CC2CC2)CC3)n1 | 3.17% |
| CN1CCCn2c(nc(CNS(=O)(=O)C3CC3)cc2=O)C1 | 5.92% |
| CN(C)CCOCc1ncn2c1CN(c1ncc(F)cn1)CCC2 | 15% |
| c1cnc(N2CCOCC3(CCCN(Cc4cc[nH]n4)C3)C2)nc1 (stereo not given) | 3.35% |
